# Source: ChEMBL document CHEMBL2440016, “Targeting the human parasite Leishmania donovani: discovery of a new promising anti-infectious pharmacophore in 3-nitroimidazo[1,2-a]pyridine series” (Bioorg Med Chem, 2013)
# Experiments:
# [1] = tested on: HepG2; experiment: (§1) Cytotoxicity against human HepG2 cells after 72 hrs by MTT assay; format: cell-based; details: hepg2, 72 h
# Outline: (§2)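 Cells plated in RPMI with 10% FCS, L-glutamine and penicillin/streptomycin, 24 h at 37 °C, 6% CO2. Compound dilutions then added for 72 h. MTT 0.5 mg/mL in PBS for 2 h, formazan dissolved in DMSO, A570 with 630 nm reference. Viability taken as % of untreated control. Doxorubicin served as positive control. CC50 from the dose-response curve.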
# [2] = Cytotoxicity against mouse J774.1 cells after 72 hrs by MTT assay; format: cell-based; outline: as §2
# [3] = tested on: Leishmania donovani; experiment: Antimicrobial activity against Leishmania donovani MHOM/IN/00/DEVI promastigotes after 72 hrs by MTT assay; format: functional, organism-based
# Outline: (§3)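 Log-phase promastigotes in Schneider's medium with 20% FCS, 2 mM L-glutamine and penicillin/streptomycin, at 10⁶ parasites/mL. Compound dilutions run in duplicate, final DMSO <0.5%, 72 h at 27 °C. MTT 0.5 mg/mL for 6 h at 27 °C, formazan dissolved in DMSO, A570.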
# [4] = tested on: Leishmania donovani; experiment: Antimicrobial activity against Leishmania donovani amastigotes; format: functional, organism-based
# Outline: (§4)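 J774A.1 macrophages seeded at 5x10⁴ cells/mL, 24 h at 37 °C, 6% CO2. L. donovani promastigotes acidified 24 h at 27 °C in Schneider 20% FCS pH 5.4, then used to infect at 10:1 for 24 h. Compounds added in duplicate, final DMSO <0.5%, 120 h at 37 °C. Cells methanol-fixed and Giemsa-stained, ≥200 cells counted for % infected. IC50 by non-linear regression, mean of three independent experiments.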
# [5] = tested on: Leishmania donovani; experiment: Antimicrobial activity against Leishmania donovani promastigotes; format: functional, organism-based; outline: as §3
# [6] = Selectivity ratio of IC50 for Plasmodium falciparum K1 to IC50 for Leishmania donovani MHOM/IN/00/DEVI amastigotes; format: functional
# [7] = Selectivity ratio of IC50 for Plasmodium falciparum K1 to IC50 for Leishmania infantum MCAN/ES/98/LLM-877 promastigotes; format: functional
# [8] = tested on: Plasmodium falciparum; experiment: Antiplasmodial activity against Plasmodium falciparum K1 infected in human erythrocytes after 72 hrs by SYBR Green I fluorescence assay; format: functional, organism-based; details: K1, 72 h
# Outline: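 K1 strain, resistant to chloroquine, pyrimethamine and proguanil, grown in A+ human erythrocytes with RPMI 1640, HEPES, NaHCO3 and 10% A+ serum. Rings synchronized with 5% sorbitol. Compounds tested at 2% hematocrit and 1% parasitaemia, 72 h at 37 °C in 5% O2, 5% CO2, in triplicate. DNA read by SYBR Green I lysis, 15 min, ex 497/em 520 nm. IC50 from three independent experiments.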
# [9] = tested on: Leishmania donovani; experiment: Antimicrobial activity against Leishmania donovani MHOM/IN/00/DEVI amastigotes infected in mouse J774.1 cells after 120 hrs by microscopic analysis; format: functional, organism-based; details: J774.1, 120 h; outline: as §4
# [10] = tested on: Leishmania infantum; experiment: Antimicrobial activity against Leishmania infantum MCAN/ES/98/LLM-877 promastigotes after 72 hrs by MTT assay; format: functional, organism-based; details: MCAN/ES/98/LLM-877, 72 h; outline: as §3
# [11] = Selectivity ratio of IC50 for Plasmodium falciparum K1 to IC50 for Leishmania donovani MHOM/IN/00/DEVI promastigotes; format: functional
# [12] = Selectivity index, ratio of CC50 for human HepG2 cells to IC50 for Leishmania donovani MHOM/IN/00/DEVI; format: functional
# Outline: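 SI = HepG2 CC50 / L. donovani IC50.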
# [13] = as §1; format: cell-based; details: HepG2 cells; outline: as §2
# [14] = Selectivity index, ratio of CC50 for mouse J774.1 cells to IC50 for Leishmania donovani MHOM/IN/00/DEVI; format: functional
smiles,measurement,setting,value
COc1ccc(-c2ccc3nc(CS(=O)(=O)c4ccccc4)c([N+](=O)[O-])n3c2)cc1,CC50,[1],ND(Insoluble)
same,CC50,"[2]; j774.1, 72 h",ND(Insoluble)
same,IC50,[3],ND(Insoluble)
COc1ccc(Sc2c([N+](=O)[O-])cc(C#N)cc2[N+](=O)[O-])cc1,IC50,[4],0.7 µM
CSc1ccc(OCc2ncc([N+](=O)[O-])n2C)cc1 [FEXINIDAZOLE],IC50,[5],5.6 µM
same,IC50,[4],2.8 µM
O=[N+]([O-])c1c(CS(=O)(=O)c2ccccc2)nc2c(Br)cc(Br)cn12,Ratio IC50,[6],3
same,Ratio IC50,[7],4.8
same,IC50,[8],16 µM
same,IC50,[9],5.5 µM
same,IC50,[10],3.3 µM
same,Ratio IC50,[11],8.9
same,Ratio CC50/IC50,[12],>17.2
same,CC50 at 72 h,[13],> 31 µM
same,Ratio CC50/IC50,[14],>13.4
same,CC50 at 72 h,[2]; J774.1 cells,> 25 µM
same,IC50,"[3]; Leishmania donovani, MHOM/IN/00/DEVI, 72 h, read-out: IC50",1.8 µM
